According to ChEMBL document CHEMBL3351631, “Towards the next generation of dual Bcl-2/Bcl-xL inhibitors” (Bioorg Med Chem Lett, 2014):
In brackets after ≈: the same amount, converted by molar mass.

Key:
[1] = target: Apoptosis regulator Bcl-2 (Homo sapiens, UniProt P10415); assay: Inhibition of c-terminal 6xHis-tagged Bcl-2 (amino acids 1 to 204) (unknown origin) preincubated for 1 hr prior to substrate addition measured after 20 mins by fluorescence polarization assay
Bcl-2-like protein 1 = Bcl-2-like protein 1 (Homo sapiens, UniProt Q07817); assay: Inhibition of c-terminal 6xHis-tagged Bcl-xL (amino acids 1 to 209) (unknown origin) preincubated for 1 hr prior to substrate addition measured after 20 mins by fluorescence polarization assay
Chain of Bcl-2-like protein 1 (Q07817 whole entry, the tested form may be a part): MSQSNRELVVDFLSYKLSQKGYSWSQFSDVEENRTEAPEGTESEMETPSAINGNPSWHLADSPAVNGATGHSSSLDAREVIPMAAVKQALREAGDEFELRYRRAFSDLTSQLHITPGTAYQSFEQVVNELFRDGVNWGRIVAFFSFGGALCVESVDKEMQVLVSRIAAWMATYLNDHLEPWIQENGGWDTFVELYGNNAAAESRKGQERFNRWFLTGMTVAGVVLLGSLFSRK
Summary of the method: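 Bcl-xL (aa 1–209, C-terminal 6xHis) at 0.8 nM preincubated 1 h with serial antagonist dilutions, then 2 nM FITC-labelled Bim BH3 peptide tracer added; buffer 20 mM HEPES pH 7.5, 1 mM DTT, 0.005% Tween-20, 50 mM NaCl.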

[2] = Equilibrium solubility of the compound at pH 7.4; format: physicochemical; conditions: buffer
RS4-11 = assay: Induction of apoptosis in human RS4:11 cells overexpressing BCL-2 assessed as caspase 3/7 activation after 6 hrs by quantitative luminescence assay; format: functional, cell-based; conditions: RS4-11, 6 h
Summary of the method: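 RS4;11 cells seeded 10,000/well in RPMI with 10% FBS; after 16 h, compound added in duplicate for 6 h at 37 °C. Equal volume of Caspase-Glo 3/7 reagent added, 1 h, luminescence read. DMSO set minimum and ABT-263 maximum caspase activity. EC50 averaged from at least two experiments.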

[3] = Dissociation constant, pKa of the compound; format: physicochemical

Chain of Apoptosis regulator Bcl-2 (P10415 whole entry, the tested form may be a part): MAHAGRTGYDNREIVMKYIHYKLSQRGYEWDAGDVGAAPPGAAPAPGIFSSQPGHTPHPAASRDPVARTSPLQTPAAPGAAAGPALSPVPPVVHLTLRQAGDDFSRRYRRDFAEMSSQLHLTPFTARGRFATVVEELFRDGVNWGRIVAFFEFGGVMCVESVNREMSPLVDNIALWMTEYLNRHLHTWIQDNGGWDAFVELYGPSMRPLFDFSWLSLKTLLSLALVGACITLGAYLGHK

SMILES | IC50 [1] [µM] | IC50 (Bcl-2-like protein 1) [µM] | solubility thermodynamic [2] [µM] | EC50 (RS4-11) [µM] | pKa [3]
O=C(NS(=O)(=O)c1ccc(N[C@H](CCN2CCOCC2)CSc2ccccc2)c(S(=O)(=O)C(F)(F)F)c1)c1ccc(P2(=O)CCN(Cc3ccccc3-c3ccc(Cl)cc3)CC2)cc1 | > 1.1 | 0.308 | 4 (≈ 3.9 µg/mL) | > 1.1 | 
NCC1(Cc2ccccc2-c2ccc(Cl)cc2)CCN(c2ccc(C(=O)NS(=O)(=O)c3ccc(N[C@H](CCN4CCOCC4)CSc4ccccc4)c(S(=O)(=O)C(F)(F)F)c3)cc2)CC1 | < 0.01 | < 0.01 | < 1 | 0.395 | 
Cn1ncc(CN2CCN(c3ccc(C(=O)NS(=O)(=O)c4ccc(N[C@H](CCN5CCOCC5)CSc5ccccc5)c(S(=O)(=O)C(F)(F)F)c4)cc3)CC2)c1-c1ccc(Cl)cc1 | < 0.01 | < 0.01 | < 1 | 0.42 | 
O=C(NS(=O)(=O)c1ccc(N[C@H](CCN2CCOCC2)CSc2ccccc2)c(S(=O)(=O)C(F)(F)F)c1)c1ccc(N2CCN(Cc3ccccc3-c3ccc(Cl)cc3)CC2)nn1 | 0.27 | 0.378 | 38 (≈ 35.9 µg/mL) | 0.563 | 3.6
N=C(NS(=O)(=O)c1ccc(N[C@H](CCN2CCOCC2)CSc2ccccc2)c(S(=O)(=O)C(F)(F)F)c1)c1ccc(N2CCN(Cc3ccccc3-c3ccc(Cl)cc3)CC2)cc1 | 0.019 | 0.063 | < 1 | > 3.19 | 
CN(C)C(=O)COc1cccc(-c2ccc(Cl)cc2)c1CN1CCN(c2ccc(C(=O)NS(=O)(=O)c3ccc(N[C@H](CCN4CCOCC4)CSc4ccccc4)c(S(=O)(=O)C(F)(F)F)c3)cc2)CC1 | < 0.01 | < 0.01 | < 1 | 0.018 | 
O=C(NS(=O)(=O)c1ccc(N[C@H](CCN2CCOCC2)CSc2ccccc2)c(S(=O)(=O)C(F)(F)F)c1)c1ccc(N2CCP(=O)(Cc3ccccc3-c3ccc(Cl)cc3)CC2)cc1 | 0.054 | 0.018 | 21 (≈ 20.5 µg/mL) | > 1.1 | 
O=C(NS(=O)(=O)c1ccc(N[C@H](CCN2CCOCC2)CSc2ccccc2)c(S(=O)(=O)C(F)(F)F)c1)c1ccc(N2CCC(Oc3ccccc3-c3ccc(Cl)cc3)CC2)cc1 | 0.25 | 0.038 | 35 (≈ 33 µg/mL) | > 0.921 | 
CN(C)CCOc1cccc(-c2ccc(Cl)cc2)c1CN1CCN(c2ccc(C(=O)NS(=O)(=O)c3ccc(N[C@H](CCN4CCOCC4)CSc4ccccc4)c(S(=O)(=O)C(F)(F)F)c3)cc2)CC1 | < 0.01 |  | < 1 | 0.004 | 
O=C(NS(=O)(=O)c1ccc(N[C@H](CCN2CCOCC2)CSc2ccccc2)c(S(=O)(=O)C(F)(F)F)c1)c1ccc(N2CCN(Cc3cn[nH]c3-c3ccc(Cl)cc3)CC2)cc1 | 0.04 | 0.038 | < 1 | > 10 | 
O=C(NS(=O)(=O)c1ccc(N[C@H](CCN2CCOCC2)CSc2ccccc2)c(S(=O)(=O)C(F)(F)F)c1)c1csc(N2CCN(Cc3ccccc3-c3ccc(Cl)cc3)CC2)n1 | 0.119 | 0.098 | 2 (≈ 1.9 µg/mL) | 0.385 | 2.6
O=C(NS(=O)(=O)c1ccc(N[C@H](CCN2CCOCC2)CSc2ccccc2)c(S(=O)(=O)C(F)(F)F)c1)c1ccc(N2CCC(S(=O)(=O)c3ccccc3-c3ccc(Cl)cc3)CC2)cc1 | 0.087 | 0.021 | 27 (≈ 26.8 µg/mL) | > 1.1 | 
O=C(NS(=O)(=O)c1ccc(N[C@H](CCN2CCOCC2)CSc2ccccc2)c(S(=O)(=O)C(F)(F)F)c1)c1ccc(N2CCC(C(=O)c3ccccc3-c3ccc(Cl)cc3)CC2)cc1 | 0.065 | < 0.01 |  | > 1.1 | 
O=C(NS(=O)(=O)c1ccc(N[C@H](CCN2CCOCC2)CSc2ccccc2)c(S(=O)(=O)C(F)(F)F)c1)c1ccc(N2CCN(Cc3ccccc3-c3ccc(Cl)cc3)CC2)cc1 | 0.011 | 0.016 | 14 (≈ 13.2 µg/mL) | 0.011 | 
O=C(NS(=O)(=O)c1ccc(N[C@H](CCN2CCOCC2)CSc2ccccc2)c(S(=O)(=O)C(F)(F)F)c1)c1ccc(N2CCN(Cc3cccnc3-c3ccc(Cl)cc3)CC2)cc1 | 0.026 | 0.025 |  | 0.374 | 
CN(C)CCOc1ccc(-c2ccc(Cl)cc2)c(CN2CCN(c3ccc(C(=O)NS(=O)(=O)c4ccc(N[C@H](CCN5CCOCC5)CSc5ccccc5)c(S(=O)(=O)C(F)(F)F)c4)cc3)CC2)c1 | < 0.01 | < 0.01 | < 1 | 0.023 | 
O=C(NS(=O)(=O)c1ccc(N[C@H](CCN2CCOCC2)CSc2ccccc2)c(S(=O)(=O)C(F)(F)F)c1)c1ccc(N2CCN(Cc3ccccc3-c3ncc(Cl)cn3)CC2)cc1 | 0.021 | 0.021 | < 1 | 3.98 | 
O=C(NS(=O)(=O)c1ccc(N[C@H](CCN2CCOCC2)CSc2ccccc2)c(S(=O)(=O)C(F)(F)F)c1)c1cnc(N2CCN(Cc3ccccc3-c3ccc(Cl)cc3)CC2)nc1 | 0.018 | 0.039 | 3 (≈ 2.83 µg/mL) | 0.177 | 3.5
CN(C)C(=O)COc1ccc(-c2ccc(Cl)cc2)c(CN2CCN(c3ccc(C(=O)NS(=O)(=O)c4ccc(N[C@H](CCN5CCOCC5)CSc5ccccc5)c(S(=O)(=O)C(F)(F)F)c4)cc3)CC2)c1 | < 0.01 | < 0.01 | 2 (≈ 2.09 µg/mL) | 0.051 | 
O=C(NS(=O)(=O)c1ccc(N[C@H](CCN2CCOCC2)CSc2ccccc2)c(S(=O)(=O)C(F)(F)F)c1)c1ccc(N2CCC(Sc3ccccc3-c3ccc(Cl)cc3)CC2)cc1 | 0.061 | 0.031 | 27 (≈ 25.9 µg/mL) | > 0.516 | 
O=C(NS(=O)(=O)c1ccc(N[C@H](CCN2CCOCC2)CSc2ccccc2)c(S(=O)(=O)C(F)(F)F)c1)c1ccc(N2CC3(CN(Cc4ccccc4-c4ccc(Cl)cc4)C3)C2)cc1 | > 0.468 | 0.077 | < 1 | 0.61 | 
CCOC(=O)C1(Cc2ccccc2-c2ccc(Cl)cc2)CCN(c2ccc(C(=O)NS(=O)(=O)c3ccc(N[C@H](CCN4CCOCC4)CSc4ccccc4)c(S(=O)(=O)C(F)(F)F)c3)cc2)CC1 | 0.017 | 0.03 | < 1.5 | 1.79 | 
O=C(NS(=O)(=O)c1ccc(N[C@H](CCN2CCOCC2)CSc2ccccc2)c(S(=O)(=O)C(F)(F)F)c1)c1ccc(N2CCN(Cc3ccncc3-c3ccc(Cl)cc3)CC2)cc1 | < 0.01 | 0.015 |  | 0.201 | 
O=C(NS(=O)(=O)c1ccc(N[C@H](CCN2CCOCC2)CSc2ccccc2)c(S(=O)(=O)C(F)(F)F)c1)c1ccc(N2CCC([S@+]([O-])c3ccccc3-c3ccc(Cl)cc3)CC2)cc1 | 0.545 | 0.054 | 12 (≈ 11.7 µg/mL) | > 1.1 | 
N#CC1(Cc2ccccc2-c2ccc(Cl)cc2)CCN(c2ccc(C(=O)NS(=O)(=O)c3ccc(N[C@H](CCN4CCOCC4)CSc4ccccc4)c(S(=O)(=O)C(F)(F)F)c3)cc2)CC1 | < 0.01 | < 0.01 | 2 (≈ 1.93 µg/mL) | 0.504 | 
O=C(NS(=O)(=O)c1ccc(N[C@H](CCN2CCOCC2)CSc2ccccc2)c(S(=O)(=O)C(F)(F)F)c1)c1ccc(N2CCC([S@@+]([O-])c3ccccc3-c3ccc(Cl)cc3)CC2)cc1 | 0.019 | 0.011 | 26 (≈ 25.4 µg/mL) | 0.09 | 
CC1(C)CCC(c2ccc(Cl)cc2)=C(CN2CCN(c3ccc(C(=O)NS(=O)(=O)c4ccc(N[C@H](CCN5CCOCC5)CSc5ccccc5)c(S(=O)(=O)C(F)(F)F)c4)cc3)CC2)C1 [NAVITOCLAX] |  |  |  | 0.014 | 
O=C(NS(=O)(=O)c1ccc(N[C@H](CCN2CCOCC2)CSc2ccccc2)c(S(=O)(=O)C(F)(F)F)c1)c1ccc(N2CCC(CO)(Cc3ccccc3-c3ccc(Cl)cc3)CC2)cc1 | 0.059 | < 0.01 | 6 (≈ 5.83 µg/mL) | 0.112 | 
